Among the data in the array DNA melting data of Ke et al. (doi:10.1101/2024.01.08.574731) are folding enthalpy and Tm values, retold here.

Series [1] in a line: folding enthalpy; higher = less favourable; fluorescence melt of hairpins on a sequencing array, two-state fit. The conditions noted are these: sodium 0.088 M. The procedure, abridged: (§1)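 To match UV melts, fitted temperatures were raised by 9.35 °C. These fits were bootstrapped two-state models that gave melting temperature and folding enthalpy, combined by inverse variance over four replicates. The input was normalised Cy3 fluorescence of library hairpins with annealed Cy3 and quencher oligos on a sequenced MiSeq flow cell, imaged in 50 mM Na-HEPES pH 8.0, 25 mM NaCl in 2.5 °C steps up to 60 °C.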

The nature of series [2]: melting temperature; fluorescence melt of hairpins on a sequencing array, two-state fit, raised by 9.35 °C to match UV melts. The note with it: sodium 0.088 M. The procedure, abridged: as §1

Consider GTAGACGAAAGTCTGTAC ((((((....)))..))), for which the folding enthalpy in series [1] is -11.6 kcal/mol. Also, in series [2], the Tm was determined as 36.8 °C.
For GTAGACGGAAACGTCCAC ((.((((....)))).)), in that order: -13.4 kcal/mol and 37.9 °C.
For GTAGAGCGAAAGCTATAC (((.(((....))).))), in that order: -23.4 kcal/mol and 51.6 °C.
Turning to GTAGAGCGAAAGCTTAC (((.(((....)))))), in series [1], the folding enthalpy was -12.8 kcal/mol. Further, in series [2], the Tm is 38.5 °C.
Consider GTAGAGGGAAACCCCTAC ((((.((....)).)))), for which, in series [1], the folding enthalpy is -20.4 kcal/mol. The Tm in series [2] was determined as 39.2 °C.
The like results for GTAGAGGGAAACCTCTGC (.(((((....))))).) were, in that order, -23.1 kcal/mol and 45.9 °C.
The like results for GTAGATACGAAAGTATAC (((..(((....)))))) were, in that order, -11.6 kcal/mol and 25.4 °C.
For GTAGATCCGAAAGGATAC (((..(((....)))))), in that order: -11.1 kcal/mol and 30.4 °C.
On to GTAGATCGAAAGATTTAC (((.(((....))).))), for which the folding enthalpy in series [1] was -30.4 kcal/mol. The Tm in series [2] is 39.5 °C.
The like results for GTAGCACGAAAGTGTTAC (((.(((....))).))) were, in that order, -29.2 kcal/mol and 51.5 °C.
In the case of GTAGCAGAAATGCTAC ((((((....)))))), in series [1], the folding enthalpy was -35.4 kcal/mol. Further, the Tm in series [2] turned out to be 55.9 °C.
On to GTAGCAGGAAACTGCTGC (.(((((....))))).), for which, in series [1], the folding enthalpy is -26.2 kcal/mol. The Tm in series [2] turned out to be 55.5 °C.
For the sequence GTAGCCACGAAAGTGTAC (((..(((....)))))), the folding enthalpy in series [1] is -9.72 kcal/mol. Also, in series [2], the Tm turned out to be 22.3 °C.
The like results for GTAGCCGAAAGGCAGTAC ((((((....)))..))) were, in that order, -9.03 kcal/mol and 30.4 °C.
The like results for GTAGCCGAAAGGCTATAC ((((((....)))..))) were, in that order, -10.2 kcal/mol and 47.1 °C.
The like results for GTAGCCGAAAGGCTGTAC ((((((....)))..))) were, in that order, -9.24 kcal/mol and 31.2 °C.
In the case of GTAGCCGAAAGGCTTTAC ((((((....)))..))), in series [1], the folding enthalpy is -7 kcal/mol. Further, the Tm in series [2] stood at 27.3 °C.
For GTAGCCGGAAACGACTAC ((((.((....)).)))), in that order: -34.4 kcal/mol and 46.6 °C.
For GTAGCGCGAAAGCGTTAC (((.(((....))).))), in that order: -23.1 kcal/mol and 58.3 °C.
The like results for GTAGCGGCGAAAGCCTAC (((..(((....)))))) were, in that order, -10.4 kcal/mol and 29.9 °C.
On to GTAGCTCCGAAAGGATAC (((..(((....)))))), for which, in series [1], the folding enthalpy was -14.6 kcal/mol. Also, the Tm in series [2] is 25.4 °C.
For GTAGCTCGAAAGAGGTAC (((.(((....))).))), in that order: -38 kcal/mol and 56.7 °C.
As to GTAGCTCGAAAGAGTTAC (((.(((....))).))), the folding enthalpy in series [1] was -33.6 kcal/mol. Moreover, the Tm in series [2] turned out to be 50.6 °C.
The like results for GTAGCTGGAAACAGCTAC (((((((....))))))) were, in that order, -39 kcal/mol and 66 °C.
The like results for GTAGGACGAAAGTCTAC (((.(((....)))))) were, in that order, -17.2 kcal/mol and 43 °C.
The like results for GTAGGAGGAAACTCCTAC (((((((....))))))) were, in that order, -38 kcal/mol and 57.5 °C.
Turning to GTAGGAGGAAACTCTTAC (((.(((....))).))), the folding enthalpy in series [1] was -17.8 kcal/mol. Besides, in series [2], the Tm stood at 34.8 °C.
The like results for GTAGGCACGAAAGTGTAC (((..(((....)))))) were, in that order, -13.6 kcal/mol and 29.8 °C.
For GTAGGCCGAAAGGCTTAC (((.(((....))).))), in that order: -21.2 kcal/mol and 55.4 °C.
The like results for GTAGGCGAAAGCCACTAC ((((((....)))..))) were, in that order, -11.9 kcal/mol and 47.3 °C.
In the case of GTAGGCGAAAGCCTATAC ((((((....)))..))), in series [1], the folding enthalpy was -9.56 kcal/mol. For the same sequence, the Tm in series [2] was determined as 45.2 °C.
The like results for GTAGGCGGAAACACCTAC (((((.(....).))))) were, in that order, -25.8 kcal/mol and 44.5 °C.
The like results for GTAGGCGGAAACGCCTGC (.(((((....))))).) were, in that order, -18.6 kcal/mol and 56.7 °C.
The like results for GTAGGCTCGAAAGAGTAC (((..(((....)))))) were, in that order, -10.6 kcal/mol and 29.2 °C.
Turning to GTAGGGCGAAAGCCATAC (((.(((....))).))), the folding enthalpy in series [1] was -22.2 kcal/mol. Besides, the Tm in series [2] is 55.6 °C.
The like results for GTAGGTGGAAACACCCAC ((.((((....)))).)) were, in that order, -13.1 kcal/mol and 34.7 °C.
